Measurements collected from several papers.
Protocols differ between the studies behind these lines.
Toll-like receptor 1/2: Toll-like receptor 1/2 (Homo sapiens, UniProt O60603+Q15399)
Chymotrypsinogen A: Chymotrypsinogen A (Bos taurus, UniProt P00766)
RORC: Nuclear receptor ROR-gamma (RORC, Homo sapiens, UniProt P51449)

| target | test | conditions | quantity | result | SMILES |
| --- | --- | --- | --- | --- | --- |
| Toll-like receptor 1/2 | reporter gene, agonist | – | EC50 | 2780 nM | CNc1ccc([N+](=O)[O-])cc1-n1cnc(-c2ccc(F)cc2)c1 |
| PA-I galactophilic lectin (lecA, Pseudomonas aeruginosa, UniProt Q05097) | ligand displacement, FP | – | Ki | 3820 nM | O=C(Cn1cc(CN2CCN(c3cc4c(cc3F)c(=O)c(C(=O)O)cn4C3CC3)CC2)nn1)Nc1ccc(S[C@@H]2O[C@H](CO)[C@H](O)[C@H](O)[C@H]2O)cc1 |
| Chymotrypsinogen A | enzyme activity, inhibitor, fluorescence | – | Ki | 496 nM | CCCC[C@H](NC(=O)[C@H](CCC(N)=O)NC(=O)[C@H](CO)NC(=O)[C@H](Cc1ccccc1)NC(=O)CCCCCN)C(=O)N[C@@H](CCCBr)B1O[C@@H]2C[C@@H]3C[C@@H](C3(C)C)[C@]2(C)O1 |
| Toll-like receptor 1/2 | reporter gene, agonist | – | EC50 | > 100000 nM | CCNc1ccc([N+](=O)[O-])cc1-n1cnc(-c2ccc([N+](=O)[O-])cc2)c1 |
| Neuromedin-U receptor 1 (Mus musculus, UniProt O55040) | β-arrestin recruitment, agonist | – | EC50 | 11.5 nM | CC(C)C[C@H](NC(=O)[C@H](Cc1ccccc1)NC(=O)[C@@H](N)Cc1ccc(O)cc1)C(=O)N[C@@H](Cc1ccccc1)C(=O)N[C@@H](CCCNC(=N)N)C(=O)N1CCC[C@H]1C(=O)N[C@@H](CCCNC(=N)N)C(=O)N[C@@H](CC(N)=O)C(N)=O |
| Chymotrypsinogen A | enzyme activity, inhibitor, fluorescence | – | Ki | 506 nM | CCCC[C@H](NC(=O)[C@H](CCC(N)=O)NC(=O)[C@H](CO)NC(=O)C[C@@H](Cc1ccc2ccccc2c1)NC(=O)CCCCCN)C(=O)N[C@@H](CCCBr)B(O)O |
| RORC | ligand displacement, radioligand | – | IC50 | 230 nM | Cc1cccc(C)c1COc1ccc2c(c1)N(S(=O)(=O)c1cccc(C(F)(F)F)c1)CC2 |
| Toll-like receptor 1/2 | reporter gene, agonist | – | EC50 | 240 nM | CNc1ccc(C(F)(F)F)cc1-n1cnc(-c2ccc(C(F)(F)F)cc2)c1 |
| Apelin receptor (Aplnr, Mus musculus, UniProt Q9WV08) | cAMP, agonist | – | EC50 | 0.03 nM | CCOCc1nc(O)c(-c2nnc(Cc3ccc(Cl)cn3)o2)c(O)c1-c1c(OC)cccc1OC |
| RORC | ligand displacement, radioligand | – | IC50 | 230 nM | O=S(=O)(c1cccc(C(F)(F)F)c1)N1CCc2ccc(OCc3c(F)cncc3Cl)cc21 |
| Tyrosine-protein kinase Fer (FER, Homo sapiens, UniProt P16591) | binding, competition with immobilised ligand | – | Kd | 14 nM | Cc1cnc(-c2ccc(-c3ccc(NC(=O)Nc4c(F)cc(F)cc4F)cc3F)c3c2C(=O)NC3)[nH]1 |
| Toll-like receptor 1/2 | reporter gene, agonist | – | EC50 | 230 nM | CCCCc1ccc(-c2cn(-c3cc([N+](=O)[O-])ccc3NC)cn2)cc1 |
| RORC | ligand displacement, radioligand | – | IC50 | 78 nM | O=S(=O)(c1cccc(C(F)(F)F)c1)N1CCc2ccc(OCc3c(Cl)ccnc3Cl)cc21 |
| Chymotrypsinogen A | enzyme activity, inhibitor, fluorescence | – | Ki | 251 nM | CCCC[C@H](NC(=O)[C@H](CCC(N)=O)NC(=O)[C@H](CO)NC(=O)CCCCCN)C(=O)N[C@@H](CCCBr)B(O)O |
| Toll-like receptor 1/2 | reporter gene, agonist | – | EC50 | 120 nM | CNc1ccc([N+](=O)[O-])cc1-n1cnc(-c2ccc(C3CCCCC3)cc2)c1 |
| Pumilio homolog 2 (Homo sapiens, UniProt Q8TB72) | binding | lysate | Kd | 15 nM | Cc1cc2nc3c(=O)[nH]c(=O)nc-3n(C[C@H](O)[C@H](O)[C@H](O)COP(=O)(O)OP(=O)(O)OC[C@H]3O[C@@H](n4cnc5c(N)ncnc54)[C@H](O)[C@@H]3O)c2cc1C |
| Beta-glucosidase (GBA2, Homo sapiens, UniProt Q9HCG7) | enzyme activity, inhibitor | pH 5.5, lysate | IC50 | 350 nM | OC[C@@H]1[C@@H](O)[C@H](O)[C@@H](O)[C@@H]2O[C@H]12 |
| Toll-like receptor 1/2 | reporter gene, agonist | – | EC50 | > 100000 nM | CNc1ccc([N+](=O)[O-])cc1-n1cnc(-c2cc(F)c(F)cc2F)c1 |
| Cyclin-dependent kinase 4, with cyclin D1 (CDK4, Homo sapiens, UniProt P11802) | binding, competition with immobilised ligand | – | Kd | 150 nM | Cc1cc(Nc2cc3ncccc3c(N[C@@H]3C[C@H]4CC[C@@H](C3)N4CCC#N)n2)n[nH]1 |
| RORC | ligand displacement, radioligand | – | IC50 | 150 nM | O=S(=O)(c1cccc(C(F)(F)F)c1)N1c2cc(OCc3c(Cl)cncc3Cl)ccc2CC1C(F)(F)F (centres unmarked) |
